Reference: ChEMBL document CHEMBL4689842, “EUbOPEN Chemogenomics Library wave 1” (2021)

Test system: U2OS
Assay: Multiplex assay against U2OS
Type: toxicity, cell-based
Conditions: human
Method in brief: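 Per cents of healthy-nucleus cells form the tubulin, mitochondrial-mass and membrane-permeability phenotype values. Live cells were stained at seeding with Hoechst33342, BioTracker Green Microtubule Cytoskeleton Dye, MitoTracker Red and Annexin V Alexa Fluor 680. After compound addition they were imaged on a CQ1 microscope at 37°C and 5% CO2, and CellPathfinder machine-learning gating split them into Hoechst high-intensity objects or normal cells, normal cells into healthy, pyknosed or fragmented nuclei, and pyknosed cells into mitotic or apoptotic.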

[1] = 12 h, 1 µM, compound concentration 1 uM, replicate 1
[2] = 12 h, 1 µM, compound concentration 1 uM, replicate 2
[3] = 12 h, 10 µM, compound concentration 10 uM, replicate 1
[4] = 12 h, 10 µM, compound concentration 10 uM, replicate 2
[5] = 24 h, 1 µM, compound concentration 1 uM, replicate 1
[6] = 24 h, 1 µM, compound concentration 1 uM, replicate 2
[7] = 24 h, 10 µM, compound concentration 10 uM, replicate 1
[8] = 24 h, 10 µM, compound concentration 10 uM, replicate 2

SMILES: CCOC(=O)CCNc1cc(N2CCc3ccccc3CC2)nc(-c2ccccn2)n1
- Population Apoptotic (%) [1]: 37%
- Population Fragmented Nuclei (%) [1]: 7%
- Population Healthy Nuclei (%) [1]: 85%
- Population Hoechst High Intensity Objects (%) [1]: 3%
- Population Membrane Permeable-Phenotype (%) [1]: 14%
- Population Mitochondria Different-Phenotype (%) [1]: 40%
- Population Mitotic Cells (%) [1]: 62%
- Population Normal (%) [1]: 96%
- Population Pyknosed Nuclei (%) [1]: 6%
- Population Tubulin-Different-Phenotype (%) [1]: 30%
- Total Cell Count [1]: 244
- Population Apoptotic (%) [2]: 45%
- Population Fragmented Nuclei (%) [2]: 4%
- Population Healthy Nuclei (%) [2]: 86%
- Population Hoechst High Intensity Objects (%) [2]: 8%
- Population Membrane Permeable-Phenotype (%) [2]: 13%
- Population Mitochondria Different-Phenotype (%) [2]: 27%
- Population Mitotic Cells (%) [2]: 54%
- Population Normal (%) [2]: 91%
- Population Pyknosed Nuclei (%) [2]: 9%
- Population Tubulin-Different-Phenotype (%) [2]: 23%
- Total Cell Count [2]: 141
- Population Apoptotic (%) [3]: 46%
- Population Fragmented Nuclei (%) [3]: 7%
- Population Healthy Nuclei (%) [3]: 82%
- Population Hoechst High Intensity Objects (%) [3]: 5%
- Population Membrane Permeable-Phenotype (%) [3]: 11%
- Population Mitochondria Different-Phenotype (%) [3]: 32%
- Population Mitotic Cells (%) [3]: 53%
- Population Normal (%) [3]: 94%
- Population Pyknosed Nuclei (%) [3]: 10%
- Population Tubulin-Different-Phenotype (%) [3]: 34%
- Total Cell Count [3]: 133
- Population Apoptotic (%) [4]: 40%
- Population Fragmented Nuclei (%) [4]: 3%
- Population Healthy Nuclei (%) [4]: 92%
- Population Hoechst High Intensity Objects (%) [4]: 9%
- Population Membrane Permeable-Phenotype (%) [4]: 9%
- Population Mitochondria Different-Phenotype (%) [4]: 29%
- Population Mitotic Cells (%) [4]: 60%
- Population Normal (%) [4]: 90%
- Population Pyknosed Nuclei (%) [4]: 3%
- Population Tubulin-Different-Phenotype (%) [4]: 26%
- Total Cell Count [4]: 126
- Population Apoptotic (%) [5]: 33%
- Population Fragmented Nuclei (%) [5]: 5%
- Population Healthy Nuclei (%) [5]: 91%
- Population Hoechst High Intensity Objects (%) [5]: 1%
- Population Membrane Permeable-Phenotype (%) [5]: 11%
- Population Mitochondria Different-Phenotype (%) [5]: 36%
- Population Mitotic Cells (%) [5]: 66%
- Population Normal (%) [5]: 98%
- Population Pyknosed Nuclei (%) [5]: 3%
- Population Tubulin-Different-Phenotype (%) [5]: 36%
- Total Cell Count [5]: 264
- Population Apoptotic (%) [6]: 16%
- Population Fragmented Nuclei (%) [6]: 8%
- Population Healthy Nuclei (%) [6]: 87%
- Population Hoechst High Intensity Objects (%) [6]: 10%
- Population Membrane Permeable-Phenotype (%) [6]: 10%
- Population Mitochondria Different-Phenotype (%) [6]: 28%
- Population Mitotic Cells (%) [6]: 83%
- Population Normal (%) [6]: 89%
- Population Pyknosed Nuclei (%) [6]: 4%
- Population Tubulin-Different-Phenotype (%) [6]: 23%
- Total Cell Count [6]: 146
- Population Apoptotic (%) [7]: 64%
- Population Fragmented Nuclei (%) [7]: 7%
- Population Healthy Nuclei (%) [7]: 83%
- Population Hoechst High Intensity Objects (%) [7]: 5%
- Population Membrane Permeable-Phenotype (%) [7]: 7%
- Population Mitochondria Different-Phenotype (%) [7]: 37%
- Population Mitotic Cells (%) [7]: 35%
- Population Normal (%) [7]: 94%
- Population Pyknosed Nuclei (%) [7]: 8%
- Population Tubulin-Different-Phenotype (%) [7]: 13%
- Total Cell Count [7]: 181
- Population Apoptotic (%) [8]: 81%
- Population Fragmented Nuclei (%) [8]: 4%
- Population Healthy Nuclei (%) [8]: 88%
- Population Hoechst High Intensity Objects (%) [8]: 7%
- Population Membrane Permeable-Phenotype (%) [8]: 8%
- Population Mitochondria Different-Phenotype (%) [8]: 36%
- Population Mitotic Cells (%) [8]: 18%
- Population Normal (%) [8]: 92%
- Population Pyknosed Nuclei (%) [8]: 7%
- Population Tubulin-Different-Phenotype (%) [8]: 9%
- Total Cell Count [8]: 165
